Measurements published in ChEMBL document CHEMBL1145688, “New sesquiterpene hydroquinones from a Taiwanese marine sponge Polyfibrospongia australis” (J Nat Prod, 1997).
In brackets after ≈: the same amount, converted by molar mass.

Columns and labels:
Assay type in all cases: functional, cell-based
[1] = Cytotoxicity against human KB16 cells after 3 days by MTT assay; settings: KB16, 72 h
Outline: (§1)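 Modified MTT colorimetric assay. Cells seeded at 1000 cells/well and exposed to twofold serial dilutions of compound. Incubation ran 6 days for A-549 and 3 days for KB-16 and P-388. MTT (1 mg/mL) was then added for 5 h at 37 °C, formazan dissolved in DMSO, and absorbance read at 540 nm. IC50 is the concentration giving a 50% absorbance reduction versus untreated cells.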

A549 = test: Cytotoxicity against human A549 cells after 6 days by MTT assay; settings: A549, 144 h; outline: as §1
P388 = test: Cytotoxicity against mouse P388 cells after 3 days by MTT assay; settings: P388, 72 h; outline: as §1

Compound | IC50 [1] | IC50 (A549) | IC50 (P388)
C=C1CCC[C@H]2[C@](C)(Cc3cc(C(=O)OC)cc(O)c3O)[C@@H](C)CC[C@]12C [DICTYOCERATIN A] | 1.4 µg/mL (≈ 3.76 µM) | 0.7 µg/mL (≈ 1.88 µM) | 1.4 µg/mL (≈ 3.76 µM)
C=C1CCC[C@H]2[C@](C)(Cc3cc(C(=O)OC)cc(OC(C)=O)c3OC(C)=O)[C@@H](C)CC[C@]12C | 1.8 µg/mL (≈ 3.94 µM) | 1.5 µg/mL (≈ 3.29 µM) | 1.9 µg/mL (≈ 4.16 µM)
C=C1CCC[C@H]2[C@](C)(Cc3cc(C(=O)OC)cc(OC)c3OC(C)=O)[C@@H](C)CC[C@]12C [POLYFIBROSPONGOL A MONOACETATE] | 2.1 µg/mL | 3.1 µg/mL | 3.4 µg/mL
C=C1CCC[C@H]2[C@](C)(Cc3cc(C(=O)OC)cc(OC)c3O)[C@@H](C)CC[C@]12C [POLYFIBROSPONGOL A] | 1.4 µg/mL (≈ 3.62 µM) | 0.6 µg/mL (≈ 1.55 µM) | 0.7 µg/mL (≈ 1.81 µM)
C=C1CCC[C@H]2[C@](CO)(Cc3cc(C(=O)OC)cc(OC)c3O)[C@@H](C)CC[C@]12C [POLYFIBROSPONGOL B] | 2 µg/mL (≈ 4.97 µM) | 1 µg/mL (≈ 2.48 µM) | 1 µg/mL (≈ 2.48 µM)
C=C1CCC[C@H]2[C@](COC(C)=O)(Cc3cc(C(=O)OC)cc(OC)c3OC(C)=O)[C@@H](C)CC[C@]12C [POLYFIBROSPONGOL B DIACETATE] | > 50 µg/mL | > 50 µg/mL | > 50 µg/mL
C=C1CCC[C@H]2[C@](C)(CC3=C(O)C(=O)C=C(OC)C3=O)[C@@H](C)CC[C@]12C [ILIMAQUINONE] | 0.7 µg/mL (≈ 1.95 µM) | 0.4 µg/mL (≈ 1.12 µM) | 0.2 µg/mL (≈ 0.558 µM)
